According to ChEMBL document CHEMBL1926577, “Novel 1,3,4-heterodiazole analogues: synthesis and in-vitro antitumor activity” (2012):
Activity calls are given as the source filed them. No cut-off for these calls is given here.

Key:
Assay type in all cases: functional
786-0 = test: Growth inhibition of human 786-0 cells at 10 uM after 48 hrs by coulter counter method; settings: 786-0, 48 h, read-out: GI
Method in brief: (§1)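 NCI 60-cell-line panel, single dose. Compound dissolved first in DMSO, then diluted in phosphate-buffered saline so that every final dilution held under 1% DMSO. Duplicate wells received cells at 6 × 10⁴ cells/ml. Controls held PBS/DMSO at the same dilution. Plates were incubated 48 h at 37 °C under 5% CO₂. Cells were then diluted 10-fold in saline and counted on a Coulter counter, with counts corrected for the dilution. Results are given as percent growth inhibition.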

NCI-H322M = test: Growth inhibition of human NCI-H322M cells at 10 uM after 48 hrs by coulter counter method; settings: read-out: GI; method in brief: as §1
KM12 = test: Growth inhibition of human KM12 cells at 10 uM after 48 hrs by coulter counter method; settings: KM12, 48 h, read-out: GI; method in brief: as §1
NSCLC = test: Growth inhibition of human NSCLC cells after 48 hrs by coulter counter method
Method in brief: (§2)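 NCI 60-line panel cells. Compound is dissolved in DMSO and diluted in phosphate-buffered saline, with final DMSO below 1%. It is added in duplicate wells to cultures at 6 × 10⁴ cells/ml and held at 37 °C, 5% CO₂, humidified, for 48 h. Cells are diluted 10-fold in saline, counted by Coulter counter and dilution-corrected. Vehicle controls contain PBS plus DMSO.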

SK-MEL-5 = test: Growth inhibition of human SK-MEL-5 cells at 10 uM after 48 hrs by coulter counter method; settings: SK-MEL-5, 48 h, read-out: GI; method in brief: as §1
UO-31 = test: Growth inhibition of human UO31 cells at 10 uM after 48 hrs by coulter counter method; method in brief: as §1
OVCAR-8 = test: Growth inhibition of human OVCAR8 cells at 10 uM after 48 hrs by coulter counter method; settings: OVCAR-8, 48 h, read-out: GI; method in brief: as §1
NCI-H23 = test: Growth inhibition of human NCI-H23 cells at 10 uM after 48 hrs by coulter counter method; settings: NCI-H23, 48 h, read-out: GI; method in brief: as §1
M14 = test: Growth inhibition of human M14 cells at 10 uM after 48 hrs by coulter counter method; settings: M14, 48 h, read-out: GI; method in brief: as §1
HL-60(TB) = test: Growth inhibition of human HL-60(TB) cells at 10 uM after 48 hrs by coulter counter method; settings: HL-60, 48 h, read-out: GI
Method in brief: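 Single-dose screen on the NCI 60-line panel (leukemia subpanel). Compound is dissolved in DMSO and diluted in PBS, with final DMSO below 1%. Duplicate wells hold 6 × 10⁴ cells/ml at 37 °C, 5% CO₂, for 48 h. Cells are counted by Coulter counter after 10-fold saline dilution. Read-out is percent growth versus PBS/DMSO controls, expressed as % growth inhibition.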

SF-268 = test: Growth inhibition of human SF268 cells at 10 uM after 48 hrs by coulter counter method; settings: SF-268, 48 h, read-out: GI; method in brief: as §1
NCI/ADR-RES = test: Growth inhibition of human NCI/ADR-RES cells at 10 uM after 48 hrs by coulter counter method; settings: read-out: GI; method in brief: as §1
LOX IMVI = test: Growth inhibition of human LOXIMVI cells at 10 uM after 48 hrs by coulter counter method; method in brief: as §1
SR = test: Growth inhibition of human SR cells at 10 uM after 48 hrs by coulter counter method; settings: read-out: GI; method in brief: as §1
MCF7 = test: Growth inhibition of human MCF7 cells at 10 uM after 48 hrs by coulter counter method; settings: MCF7, 48 h, read-out: GI; method in brief: as §1
CAKI-1 = test: Growth inhibition of human Caki1 cells at 10 uM after 48 hrs by coulter counter method; method in brief: as §1
[1] = Growth inhibition of human ovarian cancer cells after 48 hrs by coulter counter method; settings: Cancer cell lines; method in brief: as §2
MDA-MB-435 = test: Growth inhibition of human MDA-MB-435 cells at 10 uM after 48 hrs by coulter counter method; settings: MDA-MB-435, 48 h, read-out: GI; method in brief: as §1
[2] = Growth inhibition of human renal cancer cells after 48 hrs by coulter counter method; settings: Cancer cell lines; method in brief: as §2
SK-MEL-28 = test: Growth inhibition of human SK-MEL-28 cells at 10 uM after 48 hrs by coulter counter method; settings: SK-MEL-28, 48 h, read-out: GI; method in brief: as §1
RPMI-8226 = test: Growth inhibition of human RPMI8226 cells at 10 uM after 48 hrs by coulter counter method; settings: RPMI-8226, 48 h, read-out: GI; method in brief: as §1
[3] = Growth inhibition of human prostate cancer cells after 48 hrs by coulter counter method; settings: Cancer cell lines; method in brief: as §2
Malme-3M = test: Growth inhibition of human MALME-3M cells at 10 uM after 48 hrs by coulter counter method; method in brief: as §1
[4] = Growth inhibition of human colon cancer cells after 48 hrs by coulter counter method; settings: Cancer cell lines; method in brief: as §2
T47D = test: Growth inhibition of human T47D cells at 10 uM after 48 hrs by coulter counter method; settings: read-out: GI; method in brief: as §1
HCT-116 = test: Growth inhibition of human HCT116 cells at 10 uM after 48 hrs by coulter counter method; settings: HCT-116, 48 h, read-out: GI; method in brief: as §1
NCI-H226 = test: Growth inhibition of human NCI-H226 cells at 10 uM after 48 hrs by coulter counter method; settings: NCI-H226, 48 h, read-out: GI; method in brief: as §1
Melanoma cell = test: Growth inhibition of human Melanoma cells after 48 hrs by coulter counter method; method in brief: as §2
HCT-15 = test: Growth inhibition of human HCT15 cells at 10 uM after 48 hrs by coulter counter method; settings: HCT-15, 48 h, read-out: GI; method in brief: as §1
HT-29 = test: Growth inhibition of human HT-29 cells at 10 uM after 48 hrs by coulter counter method; settings: HT-29, 48 h, read-out: GI; method in brief: as §1
SNB-19 = test: Growth inhibition of human SNB19 cells at 10 uM after 48 hrs by coulter counter method; settings: SNB-19, 48 h, read-out: GI; method in brief: as §1
MDA-MB-468 = test: Growth inhibition of human MDA-MB-468 cells at 10 uM after 48 hrs by coulter counter method; settings: MDA-MB-468, 48 h, read-out: GI; method in brief: as §1
BT-549 = test: Growth inhibition of human BT549 cells at 10 uM after 48 hrs by coulter counter method; settings: BT-549, 48 h, read-out: GI; method in brief: as §1
K562 = test: Growth inhibition of human K562 cells at 10 uM after 48 hrs by coulter counter method; settings: K562, 48 h, read-out: GI; method in brief: as §1
PC-3 = test: Growth inhibition of human PC3 cells at 10 uM after 48 hrs by coulter counter method; settings: PC-3, 48 h, read-out: GI; method in brief: as §1
[5] = read-out: LC50 (the source's name)

Molecule `O=C1CN2N=C(c3ccccc3)SC2=N1` has an inhibition of growth at 10 µM (786-0) of 25.1%, an inhibition of growth at 10 µM (NCI-H322M) of 22.1% and an inhibition of growth at 10 µM (KM12) of 21.8%. The GI50 (NSCLC) was 9.7 µM, the TGI (NSCLC) was 20.7 µM and the CC50 (NSCLC; [5]) was 55.7 µM. The inhibition of growth at 10 µM (SK-MEL-5) was 35.2%, the “growth inhibition (GI)” value (UO-31) was “Active” and the inhibition of growth at 10 µM (OVCAR-8) was 35.3%. The inhibition of growth at 10 µM (NCI-H23) was 21.6%, the inhibition of growth at 10 µM (M14) was 30.2% and the inhibition of growth at 10 µM (HL-60(TB)) was 21%. The inhibition of growth at 10 µM (SF-268) was 20%, the inhibition of growth at 10 µM (NCI/ADR-RES) was 17.9% and the “growth inhibition (GI)” value (LOX IMVI) was “Active”. The inhibition of growth at 10 µM (SR) was 36.3%, the inhibition of growth at 10 µM (MCF7) was 46.4% and the “growth inhibition (GI)” value (CAKI-1) was “Active”. The GI50 [1] was 7.7 µM, the TGI [1] was 33.5 µM and the CC50 [1, 5] was 83.9 µM. For the same molecule, the inhibition of growth at 10 µM (MDA-MB-435) was 30.4%, the GI50 [2] was 8.9 µM and the TGI [2] was 16.6 µM. It also gave a CC50 [2, 5] of 42.3 µM, an inhibition of growth at 10 µM (SK-MEL-28) of 10.4% and an inhibition of growth at 10 µM (RPMI-8226) of 72.2%. The GI50 [3] was 7.6 µM, the TGI [3] was 18.3 µM and the CC50 [3, 5] was 50.8 µM. For the same molecule, the “growth inhibition (GI)” value (Malme-3M) was “Active”, the GI50 [4] was 9.4 µM and the LC50 [4] was 67.1 µM. The TGI [4] was 24.9 µM, the inhibition of growth at 10 µM (T47D) was 33.2% and the inhibition of growth at 10 µM (HCT-116) was 42.6%. The inhibition of growth at 10 µM (NCI-H226) was 27.7%, the GI50 (Melanoma cell) was 8 µM and the LC50 (Melanoma cell) was 51.4 µM. For the same molecule, the TGI (Melanoma cell) was 20.1 µM, the inhibition of growth at 10 µM (HCT-15) was 44.8% and the inhibition of growth at 10 µM (HT-29) was 36.2%. It also gave an inhibition of growth at 10 µM (SNB-19) of 23.2%, an inhibition of growth at 10 µM (MDA-MB-468) of 61.5% and an inhibition of growth at 10 µM (BT-549) of 53.4%. For the same molecule, the inhibition of growth at 10 µM (K562) was 34.8% and the inhibition of growth at 10 µM (PC-3) was 30.1%.
